From PubChem
A selection: hits, their analogues and other compounds. The true share with any hit is near 6.3%.
RORa activator = activators of human nuclear receptor RORA; CHO-K1 Gal4-RORA LBD luciferase reporter, luminescence; percent increase over mock-subtracted basal signal; activation, % at 10 µM; hit rate 1.5% among 65,000; AID 560;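 active means activation above the mean of all tested compounds plus 3 SD, cut at about 49% in these data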
Target sequence (P35398 whole entry, looked up, the tested form may be a part): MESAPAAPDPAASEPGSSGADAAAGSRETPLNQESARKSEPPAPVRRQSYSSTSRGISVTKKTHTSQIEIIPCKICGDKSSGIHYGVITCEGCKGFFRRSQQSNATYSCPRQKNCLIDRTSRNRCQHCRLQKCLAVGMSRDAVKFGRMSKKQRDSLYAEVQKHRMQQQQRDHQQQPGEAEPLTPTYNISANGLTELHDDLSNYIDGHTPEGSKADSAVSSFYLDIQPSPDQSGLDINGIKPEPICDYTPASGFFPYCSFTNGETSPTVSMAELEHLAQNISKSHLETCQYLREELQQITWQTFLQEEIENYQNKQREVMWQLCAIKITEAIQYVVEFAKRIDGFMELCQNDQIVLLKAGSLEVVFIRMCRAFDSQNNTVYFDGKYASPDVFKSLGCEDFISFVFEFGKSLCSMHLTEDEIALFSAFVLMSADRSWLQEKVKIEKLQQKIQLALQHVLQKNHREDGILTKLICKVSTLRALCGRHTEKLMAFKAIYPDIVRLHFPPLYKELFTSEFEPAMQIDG
SF-1 act = activates the human nuclear receptor SF-1; Q13285; CHO-K1 Gal4-SF-1 LBD luciferase reporter; % increase over DMSO SF-1-specific signal; activation, % at 10 µM; hit rate 1.9% among 65,000;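 active means activation above the mean activation of all tested compounds plus 3 SD, cut at about 50% in these data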
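Assay system – CHO-K1 cells with Gal4–hSF-1 LBD chimera plus Gal4-driven luciferase · Quantity – 4,000 cells per well · Times – compound added 1 h post-seeding, 20 h exposure at 37 °C, 5% CO2 · Measured by – luciferase light emission · Benchmarks – DMSO and mock-transfected background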
MT1-MMP txn act = MT1-MMP promoter transcription activation; HT1080 MT1-MMP promoter luciferase reporter, luminescence, overnight; hits give high values; activation factor at 10 µM; hit rate 0.16% among 86,000;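 active means activation factor of at least 2 for MT1-MMP transcription at 10 µM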
M1 antagonist = blocks the rat M1 muscarinic receptor response to acetylcholine | B-score at 10 µM | AID 628 | hit rate 3.4% among 64,000 | CHO-M1 cells, Fluo-4 calcium, ACh EC80 antagonist mode; hits give low values;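 active means calcium fluorescence response, raw or row-and-column corrected B-score, differing from the plate sample mean either way at a set confidence level, mostly lower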
M1 agonist = activates the M1 muscarinic receptor | CHO-M1 cells, Fluo-4 calcium fluorescence, agonist mode; hits give high values | B-score at 10 µM | hit rate 3% among 64,000 | AID 626;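 active means fluorescence rise, raw or as B-score row- and column-corrected plate score, outside the 99.7% band of its plate's samples, either direction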
Large screens that a line does not name were inactive.

CCN1C(=S)SC(=O)C1=C1C=C(C)N(CCOC)C(C)=C1	M1 agonist 44 (no result: MT1-MMP txn act)
Cc1noc(C)c1C(=O)Nc1ccc(F)cc1F	none (no result: RORa activator, SF-1 act, M1 antagonist, M1 agonist)
O=C(NCc1cccs1)c1cc2c(s1)-c1ccccc1OC2	RORa activator 53 (no result: MT1-MMP txn act)
CC(C)OC(=O)CC(=O)c1sc2nc3c(cc2c1N)CN(C)CC3	M1 agonist 7.33
O=C1CC(N2CCN(Cc3ccc4c(c3)OCO4)CC2)C(=O)N1Cc1ccc(N2CCCC2=O)cc1 (configuration not stated)	none
Cc1ccc2nc(C3CCN(CC(=O)N4CCCCCC4)CC3)[nH]c2c1	none
O=C(CS(=O)(=O)c1ccccc1)c1ccc2c(c1)OCCO2	SF-1 act 52
O=C(COc1ccccc1)NC(Cc1c[nH]c2ccccc12)C(=O)O (configuration not stated)	none
Cc1cccn2c(=O)c3cc(C(=O)N4CCN(c5ccccc5)CC4)n(C)c3nc12	none
CCOC(=O)N1CCC(NC(=O)C2CCN(S(=O)(=O)N3CCC(C)CC3)CC2)CC1	none
Cn1c(=O)c2c(nc(Br)n2Cc2c(F)cccc2Cl)n(C)c1=O	none
CC(=O)/C=C1/SC(CC(=O)O)C(=O)N1c1ccccc1 (configuration not stated)	none (no result: RORa activator, SF-1 act, M1 antagonist, M1 agonist)
COc1ccc2noc3c2c1C(=O)c1ccccc1-3	M1 antagonist -12, M1 agonist 354
O=C(CCN1CCCCC1)NCC1OCCc2ccccc21 (configuration not stated)	none
CCc1ccc(Nc2cc(=O)n(C3CCCCC3)c(=O)[nH]2)cc1	SF-1 act 52
COc1cc2c(cc1NC(=O)C1CCCO1)oc1ccccc12 (configuration not stated)	RORa activator 58.5, SF-1 act 77.5
CCOc1cc(-c2cc(-c3ccc(N)cc3)nc(N)c2C#N)ccc1O	SF-1 act 54
COC(=O)c1ccccc1NC(=O)CNC(=O)c1ccco1	none
O=C(CN1CCOCC1)Nc1cccc(Cl)c1Cl	none
C(=C\c1ccccc1)/CN1CCN(Cc2ccc3c(c2)OCCO3)CC1	none
Cc1nc(N)sc1-c1csc(Nc2ccccc2)n1	RORa activator 50, SF-1 act 90, MT1-MMP txn act 2.3
COc1cc(C(=O)N2CCN(C(=O)C(Cc3cc(C)ccc3C)NC(C)=O)CC2)cc(OC)c1OC (configuration not stated)	none
O=C(CCn1c(=O)sc2ccccc21)Nc1nccs1	RORa activator 53
CCc1ccc(CCC(=O)Nc2ccc(C)c(C)c2)o1	SF-1 act 56
Cc1cc(N2CCOCC2)nc2ccc(NC(=O)CCC(=O)N3CCC(C)CC3)cc12	none
Clc1ccc(Nc2ncnc3c2cnn3-c2ccccc2)cc1	RORa activator 72
COc1cccc(Nc2ncccc2C(=O)NCc2ccccc2)c1	M1 agonist 3.8
CCn1c(SCC(=O)c2[nH]c(C)c(C(C)=O)c2C)nnc1-c1ccccc1	none (no result: RORa activator, SF-1 act, M1 antagonist, M1 agonist)
O=C(Nc1ncc(Cc2ccccc2)s1)C1CCCO1 (configuration not stated)	RORa activator 54.7
O=C(Nc1cccc(Br)c1)c1cc2ccccc2o1	RORa activator 71.0
Cc1csc(NC(=O)CSc2nnc(-c3ccoc3C)n2Cc2ccco2)n1	none (no result: M1 antagonist, M1 agonist)
CCCCCn1c(=NC(C)=O)c(C#N)cc2c(=O)n3cccc(C)c3nc21	M1 agonist 5.3
Cc1cc(-c2ccccc2)nc(N2CCC(C(=O)NC(C)C)CC2)n1	RORa activator 67, SF-1 act 97
COC(=O)[C@@]1(Cc2ccc(F)cc2)[C@H]2c3cc(C(=O)N(C)C)n(Cc4ccc(OC(F)(F)F)cc4)c3C[C@H]2CN1C(=O)c1ccccc1	none (no result: RORa activator, SF-1 act, M1 antagonist, M1 agonist)
Cn1c(SCc2ccccc2)nnc1-c1cccs1	RORa activator 50, SF-1 act 57
CCn1nnc(NC(=O)c2cc3ccccc3o2)n1	M1 antagonist 3.4
O=c1c2ccccc2nc2c3ccccc3c(N3CCOCC3)nn12	M1 agonist 2.82
CCOC(=O)Nc1sc2c(c1C#N)CCCC2	none (no result: RORa activator, SF-1 act, M1 antagonist, M1 agonist)
CCOC(=O)c1ccc2nc(NC(=O)C(C)C)sc2c1	RORa activator 68
Cc1cc(=O)cc(C)n1-c1ccc2c(c1)nc(C)n2-c1ccccc1	M1 antagonist 2.2
COC(=O)[C@@H]1C[C@@]2(O)[C@@H](O)[C@@H](O)[C@@H](O)C[C@H]2N1Cc1ccc(C(C)(C)C)cc1	none (no result: RORa activator, SF-1 act, M1 antagonist, M1 agonist)
COc1cccc(Nc2nc(N)nc(-c3oc4ccccc4c3C)n2)c1	none (no result: RORa activator, SF-1 act, M1 antagonist, M1 agonist)
COc1ccc(-n2c(SCC(=O)N3CCCC3)nc3c([nH]c4ccccc43)c2=O)cc1	none
Cc1ccc(C(=O)CSc2nnc(-c3cccs3)n2C)o1	none
O=C(COc1ncnc2ccccc12)c1ccc2c(c1)OCCO2	SF-1 act 58
